Data published in ChEMBL document CHEMBL1150584, “Antifungal stilbenoids from Stemona collinsae” (J Nat Prod, 2002).
Converted amounts (≈) assume the structure as drawn. The source made the active and inactive calls. The calls are words filed in the database; no cut-off is given here.

Assays:
Cladosporium herbarum [1] = experiment: Growth inhibition of Cladosporium herbarum VIAM MA1511 at 10 ug by bioautography test; format: functional, organism-based
Alternaria citri = experiment: Inhibition of germ tube formation in Alternaria citri VIAM MA1627 after 16 hrs by microdilution technique; format: functional, organism-based
Method in brief: (§1)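 Stock (2 mg in 250 µL acetone plus 4.75 mL 4% malt extract, emulsified with 0.2% Tween 80) serially 2-fold microdiluted in 4% malt extract broth. Conidia were added at 10⁴ CFU/mL, then incubated 16 h at room temperature and stopped with lactophenol blue. Mycelial size was taken as pixel counts from images of 10 germinated conidia per well. Probit-log estimates covered 200–0.1 µg/mL. Controls were vehicle stock and benomyl.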

Botrytis cinerea [2] = experiment: Inhibition of germ tube formation in Botrytis cinerea VIAM MA2725 at 0.4 to 200 ug/ml after 16 hrs by microdilution technique; format: functional
Method in brief: (§2)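 Germ tube inhibition by 2-fold serial microdilution in 4% malt extract broth. Compound stock of 2 mg in 250 µL acetone plus 4.75 mL malt extract with 0.2% Tween 80; negative control was stock without compound. Spores added at 10⁴ CFU/mL, incubated 16 h at room temperature, stopped with lactophenol blue. Mycelial size taken as pixel counts from images of 10 germinated conidia per well. Probit-log estimates over 200–0.1 µg/mL; MIC = lowest concentration with no germination.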

Cladosporium herbarum [3] = experiment: Inhibition of germ tube formation in Cladosporium herbarum VIAM MA1511 at 0.4 to 200 ug/ml after 16 hrs by microdilution technique; format: functional; method in brief: as §2
Botrytis cinerea [4] = experiment: Inhibition of germ tube formation in Botrytis cinerea VIAM MA2725 after 16 hrs by microdilution technique; format: functional, organism-based; method in brief: as §1
Fusarium avenaceum [5] = experiment: Inhibition of germ tube formation in Fusarium avenaceum VIAM MA1512 after 16 hrs by microdilution technique; format: functional, organism-based; method in brief: as §1
Cladosporium herbarum [6] = experiment: Inhibition of germ tube formation in Cladosporium herbarum VIAM MA1511 after 16 hrs by microdilution technique; format: functional, organism-based; method in brief: as §1
Pyricularia grisea = experiment: Inhibition of germ tube formation in Pyricularia grisea VIAM MA1628 after 16 hrs by microdilution technique; format: functional, organism-based; method in brief: as §2
Fusarium avenaceum [7] = experiment: Inhibition of germ tube formation in Fusarium avenaceum VIAM MA1512 at 1.6 to 200 ug/ml after 16 hrs by microdilution technique; format: functional; method in brief: as §1
Botrytis cinerea [8] = experiment: Inhibition of germ tube formation in Botrytis cinerea VIAM MA2725 at 1.6 to 200 ug/ml after 16 hrs by microdilution technique; format: functional; method in brief: as §1

Row | SMILES | Activity (Cladosporium herbarum [1]) | EC50 (Alternaria citri) | EC90 (Alternaria citri) | MIC (Alternaria citri) | inhibition (INH) (Botrytis cinerea [2]) | inhibition (INH) (Cladosporium herbarum [3]) | MIC (Botrytis cinerea [4]) | EC50 (Fusarium avenaceum [5]) | EC90 (Fusarium avenaceum [5]) | MIC (Fusarium avenaceum [5]) | MIC (Cladosporium herbarum [6]) | EC90 (Pyricularia grisea) | MIC (Pyricularia grisea) | EC50 (Botrytis cinerea [4]) | EC90 (Botrytis cinerea [4]) | EC50 (Cladosporium herbarum [6]) | EC90 (Cladosporium herbarum [6]) | EC50 (Pyricularia grisea) | inhibition (INH) (Fusarium avenaceum [7]) | inhibition (INH) (Botrytis cinerea [8])
1 | COc1cc(O)c(C)c(-c2cc3c(O)cccc3o2)c1 | Active | – | – | – | – | – | – | – | – | – | – | – | – | – | – | – | – | – | – | –
2 | COc1cc(O)c(C)c(CCc2cccc(O)c2OC)c1 | Active | – | – | – | – | – | – | – | – | – | – | – | – | – | – | – | – | – | – | –
3 | COc1cc(O)cc(CCc2cccc(O)c2OC)c1 | Active | – | – | – | – | – | – | – | – | – | – | – | – | – | – | – | – | – | – | –
4 | Cc1c(O)cc(/C=C/c2ccccc2)cc1O | Active | – | – | – | – | – | – | – | – | – | – | – | – | – | – | – | – | – | – | –
5 | Cc1c(O)cc(CCc2ccccc2O)cc1O | Active | – | – | – | – | – | – | – | – | – | – | – | – | – | – | – | – | – | – | –
6 | Oc1cc(O)cc(-c2cc3ccccc3o2)c1 | Active | – | – | – | – | – | – | – | – | – | – | – | – | – | – | – | – | – | – | –
7 | Oc1cc(O)cc(/C=C/c2ccccc2)c1 | Active | – | – | – | – | – | – | – | – | – | – | – | – | – | – | – | – | – | – | –
8 | CCCCNC(=O)n1c(NC(=O)OC)nc2ccccc21 [BENOMYL] | – | > 200 µg/mL | > 200 µg/mL | > 200 µg/mL | 85% | 85% | > 200 µg/mL | 0.02 µg/mL (≈ 0.0689 µM) | > 200 µg/mL | 100 µg/mL (≈ 344 µM) | > 200 µg/mL | 84 µg/mL (≈ 289 µM) | 200 µg/mL (≈ 689 µM) | – | – | – | – | – | – | –
9 | COc1cc(O)cc(-c2cc3c(O)cccc3o2)c1 [STEMOFURAN B] | Active | 5 µg/mL (≈ 19.5 µM) | 128 µg/mL (≈ 499 µM) | 200 µg/mL (≈ 780 µM) | – | – | > 200 µg/mL | 10 µg/mL (≈ 39 µM) | > 200 µg/mL | > 200 µg/mL | > 200 µg/mL | 52 µg/mL (≈ 203 µM) | 50 µg/mL (≈ 195 µM) | 8 µg/mL (≈ 31.2 µM) | > 200 µg/mL | 183 µg/mL (≈ 714 µM) | > 200 µg/mL | 1.4 µg/mL (≈ 5.46 µM) | – | –
10 | Cc1c(O)cc(-c2cc3ccccc3o2)cc1O [STEMOFURAN C] | Active | 7 µg/mL (≈ 29.1 µM) | 528 µg/mL (≈ 2200 µM) | > 200 µg/mL | – | – | > 200 µg/mL | 21 µg/mL (≈ 87.4 µM) | > 200 µg/mL | > 200 µg/mL | > 200 µg/mL | 30 µg/mL (≈ 125 µM) | 50 µg/mL (≈ 208 µM) | 29 µg/mL (≈ 121 µM) | > 200 µg/mL | 8 µg/mL (≈ 33.3 µM) | > 200 µg/mL | 3.2 µg/mL (≈ 13.3 µM) | – | –
11 | COc1cc(-c2cc3c(O)cccc3o2)c(C)c(O)c1C [STEMOFURAN E] | Active | 5 µg/mL (≈ 17.6 µM) | > 200 µg/mL | > 200 µg/mL | – | – | > 200 µg/mL | 18 µg/mL (≈ 63.3 µM) | > 200 µg/mL | > 200 µg/mL | > 200 µg/mL | – | – | 26 µg/mL (≈ 91.4 µM) | > 200 µg/mL | 0.8 µg/mL (≈ 2.81 µM) | > 200 µg/mL | – | – | –
12 | COc1c(C)c(O)c(C)c(-c2cc3c(O)cccc3o2)c1C [STEMOFURAN F] | Active | 10 µg/mL (≈ 33.5 µM) | > 200 µg/mL | > 200 µg/mL | – | – | > 200 µg/mL | – | – | > 200 µg/mL | > 200 µg/mL | – | – | – | – | 79 µg/mL (≈ 265 µM) | > 200 µg/mL | – | 30% | 30%
13 | COc1cc(-c2cc3c(O)c(C)ccc3o2)c(C)c(O)c1C [STEMOFURAN G] | – | 14 µg/mL (≈ 46.9 µM) | > 200 µg/mL | > 200 µg/mL | – | – | > 200 µg/mL | – | – | > 200 µg/mL | > 200 µg/mL | – | – | – | – | > 200 µg/mL | > 200 µg/mL | – | 30% | 30%
14 | COc1cc(-c2cc3c(O)cccc3o2)c(C)c(OC)c1C [STEMOFURAN J] | – | 50 µg/mL (≈ 168 µM) | > 200 µg/mL | > 200 µg/mL | – | – | > 200 µg/mL | 32 µg/mL (≈ 107 µM) | > 200 µg/mL | > 200 µg/mL | > 200 µg/mL | 8.5 µg/mL (≈ 28.5 µM) | 25 µg/mL (≈ 83.8 µM) | 50 µg/mL (≈ 168 µM) | > 200 µg/mL | 34 µg/mL (≈ 114 µM) | > 200 µg/mL | 0.9 µg/mL (≈ 3.02 µM) | – | –
15 | COc1ccccc1CCc1cc(O)cc(O)c1 [STILBOSTEMIN A] | Active | 70 µg/mL (≈ 287 µM) | > 200 µg/mL | > 200 µg/mL | – | – | > 200 µg/mL | > 200 µg/mL | > 200 µg/mL | > 200 µg/mL | > 200 µg/mL | > 200 µg/mL | > 200 µg/mL | – | – | > 200 µg/mL | > 200 µg/mL | 46 µg/mL (≈ 188 µM) | – | 30%
16 | Cc1c(O)cc(CCc2ccccc2)cc1O [STILBOSTEMIN B] | Active | 5 µg/mL (≈ 21.9 µM) | > 200 µg/mL | 200 µg/mL (≈ 876 µM) | – | – | > 200 µg/mL | 16 µg/mL (≈ 70.1 µM) | > 200 µg/mL | > 200 µg/mL | > 200 µg/mL | 371 µg/mL (≈ 1630 µM) | 100 µg/mL (≈ 438 µM) | 10 µg/mL (≈ 43.8 µM) | > 200 µg/mL | 15 µg/mL (≈ 65.7 µM) | > 200 µg/mL | 3 µg/mL (≈ 13.1 µM) | – | –
17 | COc1ccccc1CCc1cc(O)c(C)c(O)c1 [STILBOSTEMIN D] | Active | 19 µg/mL (≈ 73.6 µM) | > 200 µg/mL | > 200 µg/mL | – | – | > 200 µg/mL | 57 µg/mL (≈ 221 µM) | > 200 µg/mL | > 200 µg/mL | > 200 µg/mL | 152 µg/mL (≈ 588 µM) | 100 µg/mL (≈ 387 µM) | 11 µg/mL (≈ 42.6 µM) | > 200 µg/mL | 17 µg/mL (≈ 65.8 µM) | > 200 µg/mL | 3 µg/mL (≈ 11.6 µM) | – | –
